Reference: the RNAGym collection of RNA variant scans (doi:10.1126/science.aae0568)
Fewer inactive variants are shown than the library holds.

B1: tRNA (parent)
chain: GUUCCGUUGGCGUAAUGGUAACGCGUCUCCCUCCUAAGGAGAAGACUGCGGGUUCGAGUCCCGUACGGAACG

Variants of: B1
Assay: yeast fitness relative to wild type (ratio to wild type); higher = fitter; tRNA-Arg(CCU), competitive growth, 37 C, YPD
Procedure, shortened: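 The tRNA-Arg(CCU) gene variants were made by chemical synthesis with a 3% per-site mutation rate at 69 sites and inserted at the native genomic locus of Saccharomyces cerevisiae. After pooling, the strains were competed in YPD at 37°C for 24 hours in six parallel replicates. Gene amplicons from the start population and each end population were read by 100-nucleotide paired-end sequencing, and Darwinian fitness relative to wild type was taken from genotype frequency changes. Genotypes needed ≥ 100 starting reads, and estimates < 0.5 were set to 0.5.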

Variant	yeast fitness
A21U U47G U59A	≤ 0.5
C22A C29A G44C	0.605
C22G A37U A57C	≤ 0.5
A21U U26G G44A	0.511
A21U U26C A45G	≤ 0.5
C22A C55A A57U	≤ 0.5
A21U U53C U54G	≤ 0.5
C22G C24A	0.673
C22A A45C U47C U54G	≤ 0.5
A21U U47G G67A A69G	≤ 0.5
C22G C30A A45G	≤ 0.5
C22A A43C	0.694
C22A A43G	0.809
A21U C62G	0.586
C22A G23C	0.535
C22A C61G	0.594
A21U C49A C62G G68U	0.626
C22G A36C	0.585
A21U C66U	0.78
C22G C30G G68A	≤ 0.5
C22G A40U A43C	0.698
C22G A40U A43U	0.503
A21U C34A G50C	0.535
A21U C33G A42G G44A U64C	0.558

Variant	yeast fitness
C22G C46A G48A A57U C60A	0.576
A21U U26A	0.722
C22G C49G A69U	0.634
A21U G39A C66U	0.55
A21U G52C A57G C61U	≤ 0.5
C22G C27U C30U A37G A43U G67A	≤ 0.5
C22G C49G	0.664
C22G C49U	0.986
C22G C49A	0.682
C22G C31U C49U	0.989
A21U G25A C62A	≤ 0.5
A21U C34A	0.573
A21U C34G	0.597
C22G C30G U59A	≤ 0.5
C22G C24G C27A C60G	0.521
C22G C33A A36C A43U C55G	≤ 0.5
C22G C55G G63C	0.572
C22G C29A A37U C49A	≤ 0.5
C22A G23A C33U C34G C60G G67A	≤ 0.5
C22G C29G G44C G56A A57G	0.515
C22A C60A C61G	0.565
C22A U28G G58C	≤ 0.5
C22G C31U C62U A65U	≤ 0.5
A21U G56C G63A U64C G67C A69U	≤ 0.5

Variant	yeast fitness
C22A G51C C66U	≤ 0.5
C22G C31G U53A	≤ 0.5
A21U C46U C55A G56C	≤ 0.5
C22A C27U G56A A57C	≤ 0.5
C22A C27G U28A C30A C34G G48C	≤ 0.5
C22A A69C	0.874
A21U G50A C62G	0.601
C22G C31U G39A	0.636
C22A C29A A43U	≤ 0.5
C22A G51C A57U	0.624
C22A C24G A45C	0.564
C22G A36G A42G	0.605
C22A C30U U35C	≤ 0.5
C22G C24G G50A	0.694
C22A G67U	0.774
C22G C31G U54G	0.595
C22A C29A U54G	≤ 0.5
C22A G48A	0.826
C22A G51C G68C	≤ 0.5
C22A C31A U53C A57C	≤ 0.5
C22A G48C G51A C55A C66A	≤ 0.5
C22A C31G G68A	≤ 0.5
A21U G50C C66G	≤ 0.5
C22G A43G	0.702

Variant	yeast fitness
C22G A43C	0.708
C22G C27G C31G C60U	≤ 0.5
A21U C55A A65C	≤ 0.5
C22A C24G A36C C66U	0.692
C22G C34A C66A	0.703
C22A C27A U59C	0.586
A21U G52C	≤ 0.5
C22G A45G C46U	0.644
C22A C33U	0.604
C22G C30A C66A	≤ 0.5
C22G C24A G44C G51A G58C U59A	≤ 0.5
A21U U32G G51C C61U	0.541
C22A U35A	0.603
A21U G68C	0.687
C22G A37G	0.697
C22A C29G G44A U64G	≤ 0.5
C22A A37C A65G	0.691
C22G C29G	0.546
C22G C29U	0.838
C22A C34G A36G G48C	≤ 0.5
C22A G23A A37G A69U	≤ 0.5
C22A G23C C27U	≤ 0.5
C22G C30G G50A A57U A70G	≤ 0.5
A21U C49U	0.781

Variant	yeast fitness
C22G C49U C61A	0.69
C22A C33U U54G	≤ 0.5
C22G A36G A37C C46A C49G	≤ 0.5
C22G A36G C55G	≤ 0.5
A21U G56A	0.646
A21U U32G G48C G68C	≤ 0.5
C22G A37C A42G	≤ 0.5
C22G A45U G48C	0.511
C22A A37U	0.578
C22G C34U C60U C62U A70C	≤ 0.5
C22A C29A	0.636
C22A C29U	0.621
C22G C24G U32A C66U	≤ 0.5
C22A C46A A65U	0.687
C22G C24G C29U C33U A37C G52A C66U	0.548
C22G A36C G48A C61A C66U	≤ 0.5
C22A U47A A70G	0.577
A21U C55A	≤ 0.5
C22A U32C	0.869
C22G C29G A42C A45C C61G A69U	≤ 0.5
C22G C30A C49A A69U	≤ 0.5
C22G A42C C66G G67U	≤ 0.5
C22G C49A G56C G58C C60G	0.605
C22A G23C C49G C60U	≤ 0.5

Variant	yeast fitness
C22A C46U	1.1
C22A C55G	0.63
C22A C55U	0.918
A21U G41A A57C	≤ 0.5
A21U G23A C49A	≤ 0.5
A21U U26G A70C	0.729
C22A C30A	0.686
C22G C30G G50A A57U	≤ 0.5
C22A U32A C33U G39A A43C A69C	≤ 0.5
A21U C61U	0.709
C22G A43C C46A C61G A70C	≤ 0.5
A21U G52A A65U	≤ 0.5
C22G C49U A57C	0.594
C22G C34U C66U	≤ 0.5
C22G C29G C62U	≤ 0.5
C22G C62U	0.879
C22A	1
C22G	0.988
C22G C27G A37G G38A	0.532
C22A G50C	0.627
A21U C33G C55U	≤ 0.5
C22G C29G G63A	≤ 0.5
C22A A70G	0.948
C22A A70C	0.877

Variant	yeast fitness
C22A A70U	1.01
C22A G25A A65U	0.684
A21U U32C C49U A57C	0.595
A21U C33U G50A	0.621
C22G C30G A70U	0.601
C22G A37U A43U	0.502
C22A U47A G63C	≤ 0.5
C22A C24U A36U	≤ 0.5
A21U U32C A36G A37U U53G	≤ 0.5
A21U U32C A36G A37U	≤ 0.5
C22G A45C	0.583
C22A C24A U54A	≤ 0.5
C22A U26C U47C	0.541
C22A U47A	0.629
C22G C34A C49A	0.818
C22G C24G G50A C66U A69C	≤ 0.5
A21U U28A U35G G58A C62G	≤ 0.5
A21U G67A	0.818
C22A G51C A69U	0.74
C22G C27G U54C C66U	≤ 0.5
C22A C30U A69C	≤ 0.5
C22G C31A C49G G63C A69U	0.603
C22G C34U C46A C62U	0.611
